According to publication PMC6503841 (Nature chemical biology, 2018):
Values belong to the molecule of their own block, whether it stands above or below them. Where a SMILES comes first, the peptide text is derived from it. Where no end group is shown, it is not given here. The star is where a group is joined. Oxazole(5-CO) = O=C(c1cnco1)*; Crotonyl(E) = C/C=C/C(=O)*; 2Furoyl = O=C(c1ccco1)*; Cbz = O=C(OCc1ccccc1)*

Assays:
[1] = target: T1, AF9 YEATS (Homo sapiens, UniProt P42568); assay: isothermal titration calorimetry; assay type: binding; settings: ITC Kd versus the crotonyl group (H3K9cr)
T1 sequence (P42568 1-138): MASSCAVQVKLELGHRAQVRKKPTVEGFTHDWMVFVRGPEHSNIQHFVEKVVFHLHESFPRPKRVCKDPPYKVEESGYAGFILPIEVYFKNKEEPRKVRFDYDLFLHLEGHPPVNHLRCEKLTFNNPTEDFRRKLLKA

[2] = test system: YEATS domains of YEATS2 and GAS41; assay: competitive photo-cross-linking assay, YEATS2 and GAS41 YEATS domains; assay type: binding, human; settings: AF9 and ENL versus YEATS2 and GAS41; result in words
[3] = target: T2, ENL YEATS (Homo sapiens, UniProt Q03111); assay: competitive photo-cross-linking assay, ENL YEATS; assay type: binding; settings: comparing with AF9 YEATS
T2 sequence (Q03111 1-138): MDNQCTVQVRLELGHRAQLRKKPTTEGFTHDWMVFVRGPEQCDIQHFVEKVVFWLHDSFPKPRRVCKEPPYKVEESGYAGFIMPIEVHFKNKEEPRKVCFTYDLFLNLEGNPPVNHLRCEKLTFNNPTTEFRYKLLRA

[4] = target: T3, endogenous ENL (Homo sapiens, UniProt Q03111); assay: competitive photo-cross-linking pull-down in nuclear extracts, ENL; assay type: binding
T3 sequence (Q03111 1-559): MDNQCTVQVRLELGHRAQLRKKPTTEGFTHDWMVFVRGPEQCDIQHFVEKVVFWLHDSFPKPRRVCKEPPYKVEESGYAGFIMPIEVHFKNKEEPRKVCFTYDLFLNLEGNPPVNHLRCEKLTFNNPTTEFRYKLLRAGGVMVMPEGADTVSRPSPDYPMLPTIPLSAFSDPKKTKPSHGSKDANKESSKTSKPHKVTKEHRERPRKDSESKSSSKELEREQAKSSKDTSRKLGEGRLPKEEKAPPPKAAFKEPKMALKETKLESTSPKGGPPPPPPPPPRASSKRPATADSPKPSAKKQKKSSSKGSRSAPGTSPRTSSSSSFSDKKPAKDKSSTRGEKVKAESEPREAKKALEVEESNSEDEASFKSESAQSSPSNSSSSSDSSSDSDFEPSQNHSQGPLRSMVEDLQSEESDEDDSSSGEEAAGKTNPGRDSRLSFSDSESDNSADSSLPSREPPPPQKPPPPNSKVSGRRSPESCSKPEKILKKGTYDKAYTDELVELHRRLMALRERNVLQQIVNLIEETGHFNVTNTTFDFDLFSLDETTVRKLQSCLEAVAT

[5] = target: T4, endogenous AF9 (Homo sapiens, UniProt P42568); assay: cellular thermal shift assay; assay type: cell-based; settings: MOLM-13, MV4;11, HEL cells, 50 μM, 12 h
T4 sequence (P42568 1-568): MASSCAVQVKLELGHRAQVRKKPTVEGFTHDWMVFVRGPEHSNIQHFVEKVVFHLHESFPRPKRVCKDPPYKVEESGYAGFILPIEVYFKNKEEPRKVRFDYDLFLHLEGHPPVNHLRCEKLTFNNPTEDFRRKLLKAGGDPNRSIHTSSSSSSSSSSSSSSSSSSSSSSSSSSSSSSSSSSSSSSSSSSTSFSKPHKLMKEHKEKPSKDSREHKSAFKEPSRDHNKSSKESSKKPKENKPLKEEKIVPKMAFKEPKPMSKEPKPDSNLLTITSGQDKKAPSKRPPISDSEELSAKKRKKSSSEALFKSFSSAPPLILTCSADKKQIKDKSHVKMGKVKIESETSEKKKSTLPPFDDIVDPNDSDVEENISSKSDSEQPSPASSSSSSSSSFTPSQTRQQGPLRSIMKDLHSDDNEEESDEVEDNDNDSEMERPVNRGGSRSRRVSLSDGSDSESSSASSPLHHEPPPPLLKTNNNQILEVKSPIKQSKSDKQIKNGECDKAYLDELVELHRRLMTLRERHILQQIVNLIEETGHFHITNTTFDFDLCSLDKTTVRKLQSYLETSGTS
In short: (§1)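 CETSA: MOLM-13 (Flag-ENL), MV4;11 or HEL cells were incubated with 50 μM test compound for 12 h, washed with PBS and resuspended in PBS with protease inhibitors (~3 million cells/100 μl). Aliquots were heated at indicated temperatures for 3 min, then held at room temperature for 3 min. Cells were lysed by two liquid-nitrogen freeze-thaw cycles and spun at 20,000×g for 20 min at 4 °C. Soluble supernatant was immunoblotted.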

[6] = test system: ENL at HOXA10, MYB, MYC and MEIS1 in MOLM-13 cells; assay: ChIP-qPCR of ENL at target genes; assay type: cell-based, human; settings: MOLM-13 (Flag-ENL) cells, 50 μM, 24 hours
In short: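 MOLM-13 (Flag-ENL) cells (about 20 million) were treated with or without 50 μM test compound for 24 h, cross-linked with formaldehyde for 10 min at room temperature and quenched with glycine. Chromatin was sonicated to 600–800 bp. 50 μg chromatin (5 μg input) was immunoprecipitated overnight at 4 °C with anti-FLAG M2 magnetic beads, washed, eluted and reverse cross-linked. DNA was measured by qPCR as percentage of input, n = 4 (HOXA10) or 3 (others).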

[7] = target: T4, endogenous AF9; assay: competitive photo-cross-linking pull-down in nuclear extracts, AF9; assay type: binding
[8] = target: T5, ENL (Homo sapiens, UniProt Q03111); assay: cellular thermal shift assay; assay type: cell-based; settings: MOLM-13, MV4;11, HEL cells, 50 μM, 12 h; 55 °C, 57 °C, and 59 °C
T5 sequence (Q03111 1-559): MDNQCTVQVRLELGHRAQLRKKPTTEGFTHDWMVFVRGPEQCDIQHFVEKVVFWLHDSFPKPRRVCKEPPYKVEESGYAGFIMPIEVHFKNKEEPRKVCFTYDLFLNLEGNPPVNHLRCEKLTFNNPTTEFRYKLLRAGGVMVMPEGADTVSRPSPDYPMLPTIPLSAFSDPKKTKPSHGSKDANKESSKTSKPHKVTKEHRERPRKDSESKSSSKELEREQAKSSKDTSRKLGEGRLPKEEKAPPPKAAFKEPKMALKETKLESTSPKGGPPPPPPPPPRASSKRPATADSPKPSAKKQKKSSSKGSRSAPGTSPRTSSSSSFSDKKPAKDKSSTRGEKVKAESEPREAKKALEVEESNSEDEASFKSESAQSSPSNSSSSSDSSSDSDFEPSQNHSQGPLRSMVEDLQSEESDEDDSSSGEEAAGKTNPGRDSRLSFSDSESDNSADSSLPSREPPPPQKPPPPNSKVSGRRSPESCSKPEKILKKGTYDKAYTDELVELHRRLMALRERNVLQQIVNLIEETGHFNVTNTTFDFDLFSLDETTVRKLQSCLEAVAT
In short: as §1

[9] = target: T1, AF9 YEATS; assay: competitive photo-cross-linking assay; assay type: binding; settings: compared with ENL YEATS
[10] = test system: MOLM-13 cells; assay: RT-qPCR of mRNA levels in MOLM-13 cells; assay type: cell-based, human
[11] = target: ENL YEATS domain, ENL (1–138) (human) (UniProt Q03111); assay: cross-linking
[12] = target: T6, AF9 YEATS domain, AF9 (1–138) (human, UniProt P42568 1-138); assay: ITC
T6 sequence (looked up): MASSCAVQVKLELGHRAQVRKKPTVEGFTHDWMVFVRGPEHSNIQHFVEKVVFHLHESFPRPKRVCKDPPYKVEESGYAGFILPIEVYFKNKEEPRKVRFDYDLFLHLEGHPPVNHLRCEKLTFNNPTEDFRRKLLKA

[13] = target: T6, AF9 YEATS domain, AF9 (1–138); assay: cross-linking
[14] = target: T7, ENL YEATS domain, ENL (1–138) (human, UniProt Q03111 1-138); assay: cross-linking
T7 sequence (looked up): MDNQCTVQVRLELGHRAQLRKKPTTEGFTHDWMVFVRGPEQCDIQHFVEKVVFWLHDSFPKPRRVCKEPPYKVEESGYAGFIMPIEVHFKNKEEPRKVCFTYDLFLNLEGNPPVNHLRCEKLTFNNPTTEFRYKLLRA

[15] = nuclear extracts of HeLa S3 and MOLM-13 (Flag-ENL), result in words

binding enhancement [1]: 4.5 fold
Molecule: C[C@H](NC(=O)[C@@H](NC(=O)[C@H](CCC(N)=O)NC(=O)[C@@H](N)CCCCN)[C@@H](C)O)C(=O)N[C@@H](CCCNC(=N)N)C(=O)N[C@@H](CCCCNC(=O)c1ccco1)C(=O)N[C@@H](CO)C(=O)N[C@H](C(=O)NCC(=O)NCC(N)=O)[C@@H](C)O [XL-07] (H-KQTARK(2Furoyl)STGG-NH2; N-terminus and C-terminus assumed)

lower potency against ENL YEATS [3]: 5 fold
Molecule: C[C@H](NC(=O)[C@@H](NC(=O)[C@H](CCC(N)=O)NC(=O)OCc1ccccc1)[C@@H](C)O)C(=O)N[C@@H](CCCNC(=N)N)C(=O)N[C@@H](CCCCNC(=O)c1ccco1)C(N)=O [XL-07i]
selectivity among YEATS domains [2]: more selective toward the YEATS domains of AF9 and ENL over YEATS2 and GAS41

binding enhancement [1]: 14.7 fold
Molecule: C[C@H](NC(=O)[C@@H](NC(=O)[C@H](CCC(N)=O)NC(=O)[C@@H](N)CCCCN)[C@@H](C)O)C(=O)N[C@@H](CCCNC(=N)N)C(=O)N[C@@H](CCCCNC(=O)c1cnco1)C(=O)N[C@@H](CO)C(=O)N[C@H](C(=O)NCC(=O)NCC(N)=O)[C@@H](C)O [XL-13] (H-KQTARK(Oxazole(5-CO))STGG-NH2; N-terminus and C-terminus assumed)

photo-H3K9cr-induced enrichment of ENL [4, 15]: significantly inhibited
inhibition at 2 µM ([4]; read-out: inhibition of photo-H3K9cr-induced enrichment of endogenous ENL): ~50%
thermal stability of endogenous AF9 [5]: almost no differences
enrichment of AF9 [7, 15]: little effects
inhibition at 2 µM ([7]; read-out: inhibition of enrichment of AF9): ~3%
thermal stability of ENL (soluble protein) [8]: higher abundance of soluble ENL proteins
weaker inhibition against AF9 YEATS [9]: 4.5 fold
Molecule: C[C@H](NC(=O)OCc1ccccc1)C(=O)N[C@@H](CCCNC(=N)N)C(=O)N[C@@H](CCCCNC(=O)c1cnco1)C(N)=O [XL-13m]
abundance of ENL at HOXA10, MYB, MYC and MEIS1 [6]: decreases in the abundance of ENL
transcription levels of HOXA10, MYB, MYC and MEIS1 ([10]; MOLM-13 (Flag-ENL) cells, 50 μM, 24 hours): significant loss in the transcription levels
transcription suppression of MYC and HOXA9 ([10]; co-treatment of XL-13m (50 μM) and EPZ-5676 (500 nM), 72 hours): enhanced effect on the transcription suppression

weaker inhibition against AF9 YEATS [9]: 6.1 fold
Molecule: C[C@H](NC(=O)OCc1ccccc1)C(=O)N[C@@H](C)C(=O)N[C@@H](CCCNC(=N)N)C(=O)N[C@@H](CCCCNC(=O)c1cnco1)C(N)=O [XL-13n] (Cbz-AARK(Oxazole(5-CO))-NH2)

IC50 [11]: 3300 nM
Molecule: XL-13l (dipeptide with only the RK signature motif, 5-oxazolecarbonyl at K27)

Kd [12]: 14700 nM
IC50 [13]: 6000 nM
Molecule: KQTARK(Crotonyl(E))STGG (peptide, UniProt P68431 5-14, looked up) [H3K9cr peptide (histone H3 residues 4–13, Lys 9 crotonylated)]

Kd [12]: 130 nM
IC50 [13]: 240 nM
fold lower potency than against AF9 YEATS [14]: 2.9 fold
Molecule: Cbz-QTARK(Oxazole(5-CO)) [XL-13a (XL-07i with the 2-furancarbonyl group replaced by a 5-oxazolecarbonyl group)]

IC50 [13]: 4500 nM
Molecule: QTARK(2Furoyl) [XL-07h (pentapeptide with the QTARK sequence)]

Kd [12]: 330 nM
IC50 [13]: 260 nM
fold lower potency than against AF9 YEATS [14]: 5 fold
Molecule: Cbz-QTARK(2Furoyl)
